Data reported in ChEMBL document CHEMBL3779799, “Antifibrotic and anticancer action of 5-ene amino/iminothiazolidinones” (Eur J Med Chem, 2016).
The source made the active and inactive calls. The rule behind the calls is not given here.

How the values were obtained:
HFL1 [1] = assay: Antifibrotic activity in HFL1 cells assessed as inhibition of cell viability after 48 hrs by sulforhodamine B assay; format: functional, cell-based; details: Homo sapiens, HFL1, 48 h
In short: (§1)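 HFL-1 human fetal lung fibroblasts (DMEM, 10% FCS, passages 14–18) seeded at 8000 cells/well, attached overnight, then exposed to a range of concentrations for 48 h in triplicate. Cells were fixed with TCA and stained with 0.4% SRB, bound dye was solubilized in Tris, and OD was read at 570 nm relative to control.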

HFL1 [2] = assay: Antifibrotic activity in HFL1 cells assessed as inhibition of cell viability at >1 uM after 48 hrs by sulforhodamine B assay relative to control; format: functional; details: Homo sapiens, HFL1, 48 h; in short: as §1
NCI-H460 = assay: Cytotoxicity against human NCI-H460 cells assessed as cell growth at 10^-4 M after 48 hrs by sulforhodamine B assay relative to control; format: functional; details: NCI-H460, 48 h, read-out: Activity
In short: (§2)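 Cells were inoculated and preincubated 24–48 h, then exposed to a single dose of 10^-4 M for 48 h. SRB protein staining was the endpoint, and growth percent was calculated versus untreated controls.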

MCF7 [3] = assay: Cytotoxicity against human MCF7 cells assessed as cell growth at 10^-4 M after 48 hrs by sulforhodamine B assay relative to control; format: functional; details: MCF7, 48 h, read-out: Activity; in short: as §2
[4] = Cytotoxicity against human SF268 cells assessed as cell growth at 10^-4 M after 48 hrs by sulforhodamine B assay relative to control; format: functional; details: SF-268, 48 h, read-out: Activity; in short: as §2
[5] = Growth inhibition of human NCI60 cells after 48 hrs by sulforhodamine B assay; format: functional; details: NCI60, 48 h; for CC50: read-out: pLC50 (the source's name) (converted); for TGI: read-out: pTGI (converted)
In short: (§3)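 NCI ~60-cell-line panel with five 10-fold dilutions (10^-4 to 10^-8 M) and 48 h continuous exposure, using an SRB endpoint. Percentage growth was derived from time-zero, control and treated absorbances. Values are expressed as > or < when outside the tested range.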

[6] = Growth inhibition of human HOP62 cells after 48 hrs by sulforhodamine B assay; format: functional; details: HOP-62, 48 h
In short: (§4)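 NCI ~60-cell-line panel with five 10-fold dilutions (10^-4 to 10^-8 M) and 48 h continuous exposure, using an SRB endpoint. Percentage growth was derived from time-zero, control and treated absorbances. […] Values are expressed as > or < when outside the tested range.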

[7] = Growth inhibition of human HOP92 cells after 48 hrs by sulforhodamine B assay; format: functional; details: HOP-92, 48 h; in short: as §4
[8] = Growth inhibition of human HCT116 cells after 48 hrs by sulforhodamine B assay; format: functional; details: HCT-116, 48 h; for CC50: read-out: LC50 (the source's name); in short: as §3
U-251 = assay: Growth inhibition of human U251 cells after 48 hrs by sulforhodamine B assay; format: functional; details: U-251, 48 h; in short: as §4
MDA-MB-231 = assay: Growth inhibition of human MDA-MB-231 cells after 48 hrs by sulforhodamine B assay; format: functional; details: MDA-MB-231, 48 h; in short: as §4
HFL1 [9] = assay: Antifibrotic activity in HFL1 cells assessed as reduction in cell proliferation at 0.1 to 1 uM after 150 hrs by xCelligence analysis; format: functional, cell-based; details: Homo sapiens
In short: (§5)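 HFL-1 cells were seeded at 20,000/well and monitored by real-time impedance (xCelligence). Compound or DMSO vehicle was added at ~30 h, once attachment was maximal, and cells were followed for another 150 h. P150 was taken as the signal difference between 30 h and 180 h; Pdot was the maximum slope of the curve.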

[10] = Antioxidant activity assessed as inhibition of superoxide anion generation upto 10 uM measured for 3 mins by nitro blue tetrazolium assay; format: physicochemical; details: 0.05 h
In short: (§6)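 Cell-free superoxide generated by xanthine (1 mM) and xanthine oxidase (0.11 U/mL), with NBT (50 µM) as detector. Compounds in DMSO were tested up to 10 µM, with DMSO held at 0.1%. NBT reduction rate (dA560/dt) was read spectrophotometrically over 3 min from the linear part.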

MDA-MB-435 = assay: Growth inhibition of human MDA-MB-435 cells after 48 hrs by sulforhodamine B assay; format: functional; details: MDA-MB-435, 48 h; in short: as §4
[11] = Growth inhibition of human OVCAR3 cells after 48 hrs by sulforhodamine B assay; format: functional; details: OVCAR-3, 48 h; in short: as §4
MCF7 [12] = assay: Growth inhibition of human MCF7 cells after 48 hrs by sulforhodamine B assay; format: functional; details: MCF7, 48 h; in short: as §4
[13] = Growth inhibition of human RPMI8226 cells after 48 hrs by sulforhodamine B assay; format: functional; details: RPMI-8226, 48 h; in short: as §4
SR = assay: Growth inhibition of human SR cells after 48 hrs by sulforhodamine B assay; format: functional
In short: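 NCI 60-cell-line panel, five-dose screen: cells inoculated and preincubated 24-48 h, then exposed continuously for 48 h to five 10-fold dilutions from 10^-4 to 10^-8 M. Protein measured by SRB staining at time zero, in untreated control and in treated wells.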

KM12 = assay: Growth inhibition of human KM12 cells after 48 hrs by sulforhodamine B assay; format: functional; details: KM12, 48 h; in short: as §4
[14] = Growth inhibition of human SW620 cells after 48 hrs by sulforhodamine B assay; format: functional; details: SW-620, 48 h; in short: as §4
HFL1 [15] = assay: Antifibrotic activity in HFL1 cells assessed as reduction in cell proliferation after 150 hrs by xCelligence analysis; details: Homo sapiens
[16] = Antioxidant activity assessed as inhibition of superoxide anion generation measured for 3 mins by nitro blue tetrazolium assay; format: physicochemical; details: for Emax: 0.05 h; in short: as §6
HFL1 [17] = assay: Antifibrotic activity in HFL1 cells assessed as reduction in maximum rate of cell proliferation after 150 hrs by xCelligence analysis; format: functional, cell-based; details: Homo sapiens; in short: as §5
[18] = Cytotoxicity against human NCI60 cells assessed as cell growth at 10^-5 M after 48 hrs by sulforhodamine B assay relative to control; format: functional; details: NCI60, 48 h, read-out: Activity
In short: (§7)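 NCI ~60 human tumor cell line one-dose screen covering nine cancer types. Cells were preincubated 24–48 h, then exposed to compound at 10^-5 M for 48 h. SRB protein staining was the endpoint, and growth percent was calculated versus untreated control cells.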

[19] = Cytotoxicity against human RPMI8226 cells assessed as cell growth at 10^-5 M after 48 hrs by sulforhodamine B assay relative to control; format: functional; details: RPMI-8226, 48 h, read-out: Activity; in short: as §7
NCI-H522 = assay: Cytotoxicity against human NCI-H522 cells assessed as cell growth at 10^-5 M after 48 hrs by sulforhodamine B assay relative to control; format: functional; details: NCI-H522, 48 h, read-out: Activity; in short: as §7
[20] = Cytotoxicity against human UO31 cells assessed as cell growth at 10^-5 M after 48 hrs by sulforhodamine B assay relative to control; format: functional; details: UO-31, 48 h, read-out: Activity; in short: as §7
[21] = read-out: LC50 (the source's name)

Compound: O=C1CS/C(=N/N=C/c2cccnc2)N1
- IC50 (HFL1 [1]): 0.81 µM
- Emax (HFL1 [2]): 92.1%

Compound: NS(=O)(=O)c1ccc(NC2=NC(=O)C(CC(=O)Nc3ccc(Br)cc3)S2)cc1 (racemic)
- growth at 100 µM (NCI-H460): 88%
- growth at 100 µM (MCF7 [3]): 24%
- growth at 100 µM [4]: 45%
- GI50 [5]: 58.9 µM
- CC50 [5]: 97.7 µM
- TGI [5]: 89.1 µM
- GI50 [6]: 15.6 µM
- TGI [6]: 31.7 µM
- CC50 [6, 21]: 64.3 µM
- GI50 [7]: 24.3 µM
- TGI [7]: 58.3 µM
- CC50 [7, 21]: > 100 µM
- GI50 [8]: 21.8 µM
- TGI [8]: 43.5 µM
- CC50 [8]: 86.7 µM
- GI50 (U-251): 20.7 µM
- LC50 (concentration killing 50% of cells) (U-251): 94.3 µM
- TGI (U-251): 44.2 µM
- GI50 (MDA-MB-231): 18.5 µM
- TGI (MDA-MB-231): 38.2 µM
- CC50 (MDA-MB-231; [21]): 78.6 µM

Compound: COc1ccccc1NC(=O)CSc1nnc(/N=C2\NC(=O)CS2)s1
- Activity (HFL1 [9]): Active
- inhibition (INH) [10]: Not Active
- IC50 (HFL1 [1]): 0.4 µM
- Emax (HFL1 [2]): 75%

Compound: O=C1N=C(Nc2ccc(O)cc2)S/C1=C\c1ccccc1
- GI50 (MDA-MB-435): 0.21 µM
- TGI (MDA-MB-435): 0.92 µM
- CC50 (MDA-MB-435; [21]): > 100 µM
- GI50 [11]: 0.71 µM
- TGI [11]: > 100 µM
- CC50 [11, 21]: > 100 µM
- GI50 (MCF7 [12]): 0.25 µM
- TGI (MCF7 [12]): > 100 µM
- CC50 (MCF7 [12]; [21]): > 100 µM
- IC50 (HFL1 [1]): 0.09 µM
- Emax (HFL1 [2]): 23.8%
- GI50 [5]: 12.9 µM
- CC50 [5]: 100 µM
- TGI [5]: 89.1 µM
- GI50 [8]: 0.32 µM
- TGI [8]: > 100 µM
- CC50 [8]: > 100 µM
- GI50 (U-251): 0.68 µM
- LC50 (concentration killing 50% of cells) (U-251): > 100 µM
- TGI (U-251): > 100 µM
- GI50 [13]: 0.6 µM
- TGI [13]: > 100 µM
- CC50 [13, 21]: > 100 µM
- GI50 (SR): 0.09 µM
- CC50 (SR; [21]): > 100 µM
- GI50 (KM12): 0.87 µM
- TGI (KM12): > 100 µM
- CC50 (KM12; [21]): > 100 µM
- GI50 [14]: 0.47 µM
- TGI [14]: > 100 µM
- CC50 [14, 21]: > 100 µM

Compound: CC(/C=N/N=C1\SC(CC(=O)Nc2cccc(C(F)(F)F)c2)C(=O)N1Cc1ccco1)=C\c1ccccc1 (mixture of isomers)
- IC50 (HFL1 [1]): 0.03 µM
- Emax (HFL1 [2]): 44.3%
- Activity (HFL1 [15]): Dose-dependent effect

Compound: Cc1cc(O)c(C(C)C)cc1NC1=NC(=O)S/C1=C\c1ccc(Cl)cc1
- IC50 (HFL1 [1]): 0.03 µM
- Emax (HFL1 [2]): 75.5%

Compound: CC(=C/c1ccccc1)/C=C1\SC(N(C)c2ccc(O)cc2)=NC1=O
- IC50 [16]: 3.4 µM
- Emax [16]: 55%
- Activity (HFL1 [17]): Dose-dependent effect
- IC50 (HFL1 [1]): 0.01 µM
- Emax (HFL1 [2]): 34%
- Activity (HFL1 [15]): Dose-dependent effect

Compound: O=C1N=C(Nc2ccc(O)cc2)S/C1=C\C=C/c1ccccc1
- growth at 100 µM (NCI-H460): 140%
- growth at 100 µM (MCF7 [3]): 124%
- growth at 100 µM [4]: 103%

Compound: CCOc1cc(/C=C2\SC(Nc3nc4ccc(C)cc4s3)=NC2=O)ccc1O
- IC50 [16]: 6.8 µM
- Emax [16]: 38.7%
- IC50 (HFL1 [1]): 0.01 µM
- Emax (HFL1 [2]): 48.1%

Compound: Cc1ccc(=O)n(-c2ccccc2)c1 [PIRFENIDONE]
- inhibition (INH) [10]: Not Active
- IC50 (HFL1 [1]): 0.71 µM
- Emax (HFL1 [2]): 78.5%
- growth at 10 µM [18]: 96.3%
- growth at 10 µM [19]: 76%
- growth at 10 µM (NCI-H522): 79.8%
- growth at 10 µM [20]: 76.9%
- Activity (HFL1 [15]): Dose-dependent effect

Compound: O=C1N=C(Nc2nccs2)S/C1=C1\C(=O)Nc2ccc(Br)cc21
- IC50 [16]: 0.38 µM
- Emax [16]: 67.4%
- GI50 [5]: 95.5 µM
- CC50 [5]: 100 µM
- TGI [5]: 100 µM

Compound: O=C1N=C(Nc2ccc(Cl)cc2)/C(=C/c2cccs2)S1
- Activity (HFL1 [9]): Active
- Activity (HFL1 [17]): Dose-dependent effect
- inhibition (INH) [10]: Not Active
- IC50 (HFL1 [1]): 0.57 µM
- Emax (HFL1 [2]): 79%

Compound: O=C1N=C(Nc2ccc(O)cc2)S/C1=C\c1ccc(Cl)cc1
- IC50 (HFL1 [1]): 0.02 µM
- Emax (HFL1 [2]): 46.1%
- Activity (HFL1 [15]): Dose-dependent effect
